From PubChem
CRFBP-R2 block = antagonists of CRF-binding protein/CRF-R2 receptor complex; HEK293 CRF-R2/CRF-BP, CRF-induced calcium fluorescence; inhibition, % at 11.8 µM; 350,000 compounds, 0.59% hits; AID 588475;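 active = inhibition of the ligand-induced calcium signal above about 50% at the single tested concentration, limit read from the data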
DDE Tn7 FP inh = inhibitors of Tn7 peptide binding to human fibrin DD(E) | P02675 | inhibition, % at 8.3 µM | 370,000 compounds, 0.13% hits | FP displacement of FITC-Tn7 peptide from fibrin DD(E); 0% = median of compound wells per plate;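 active = inhibition above the mean of compounds falling within the control limits plus 3 SD of them, cut at about 14% in these data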;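 note: 0% = plate median of compound wells and 100% = 10 µM Aha-Tn7 peptide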
Target sequence (P02675 whole entry, looked up): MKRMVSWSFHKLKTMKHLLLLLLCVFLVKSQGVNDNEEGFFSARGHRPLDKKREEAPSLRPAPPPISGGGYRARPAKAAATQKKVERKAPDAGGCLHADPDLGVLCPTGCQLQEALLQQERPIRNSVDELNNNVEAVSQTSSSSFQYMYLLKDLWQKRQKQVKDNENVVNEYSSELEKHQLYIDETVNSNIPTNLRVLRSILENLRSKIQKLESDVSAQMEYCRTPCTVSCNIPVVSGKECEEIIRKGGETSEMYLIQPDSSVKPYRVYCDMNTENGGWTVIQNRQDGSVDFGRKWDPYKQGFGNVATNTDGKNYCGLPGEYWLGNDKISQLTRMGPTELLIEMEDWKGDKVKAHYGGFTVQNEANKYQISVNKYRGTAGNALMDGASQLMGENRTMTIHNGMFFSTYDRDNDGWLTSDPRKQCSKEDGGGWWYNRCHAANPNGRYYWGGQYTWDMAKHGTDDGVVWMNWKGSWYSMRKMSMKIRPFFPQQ
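Assay system: human fibrin DD(E) protein / Input: 2 µM fibrin DD(E) / Benchmarks: high control of 10 µM Aha-Tn7 peptide / Measured by: fluorescence polarization of the labelled Tn7 tracer / Medium: Tris buffer with calcium and detergent, pH 7.8 / Timing: 10 min compound pre-incubation, 3 h probe incubation at room temperature / Repeats: one replicate per compound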
DDE Tn6 FP inh = disrupts Tn6 cyclic peptide binding to fibrin D-Dimer-E complex; AID 720509; inhibition, % at 8.3 µM; 370,000 compounds, 0.21% hits; P02675; Fibrin DD(E) TRITC-Tn6 fluorescence polarization displacement;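 active = inhibition above a per-campaign cutoff: mean of compounds within control limits plus 3 SD, cut at about 15% in these data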;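 note: 0% = median of all compound wells on the plate and 100% = blocking peptide control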
CRFBP-R2 agonist = CRF-BP/CRF-R2 complex agonism. 350,000 compounds, 0.46% hits. activation, % at 13.2 µM. HEK293 CRF-R2/CRF-BP, calcium dye fluorescence (FLIPR); percent of saturating CRF peptide response;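 active = activation of at least 50%, plus an integration ratio under a set limit after plate pattern correction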;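 note: plate controls were neutral control wells without compound for no effect and CRF at EC100 for full effect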
DDE Tn7 confirm = confirmation of inhibitors of Tn7 binding to human fibrin DD(E); shares compounds with DDE Tn7 FP inh; FP displacement of TRITC-Tn7 peptide from DD(E); 0% set at plate's compound-well median; inhibition, % at 8.3 µM; 460 compounds, 5% hits; AID 720628;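 active = inhibition above the campaign cutoff, the mean of compounds within control limits plus 3 SD, cut at about 14% in these data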;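 note: 100% = median FP of high control wells holding Aha-Tn7 inhibitor peptide; displacers lower polarization since freed probe rises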
DDE Tn7 FP ctr = DD(E)-Tn7 binding inhibition, counter-screen | inhibition, % at 8.3 µM | AID 720633 | shares compounds with DDE Tn7 FP inh | 460 compounds, 3% hits | fibrin DD(E), TRITC-Tn7 probe displacement, fluorescence polarization;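 active = inhibition above the cutoff, the mean of compounds lying between the control bounds plus 3 SD of those compounds, cut at about 17% in these data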;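 note: 0% = median of compound sample wells and 100% = excess unlabeled Aha-Tn7 peptide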
Tn6 DDE ctr = counter-screen for inhibitors of Tn6 peptide binding to fibrin DD(E); shares compounds with DDE Tn6 FP inh; inhibition, % at 8.3 µM; TRITC-Tn6 fluorescence polarization displacement; 0% = median of compound wells, not DMSO; 680 compounds, 2% hits;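 active = inhibition above the mean of test compounds lying between the control limits plus 3 SD of those, cut at about 14% in these data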;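 note: 0% = median of compound wells and 100% = wells with Aha-Tn7 blocking peptide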
DDE Tn6 confirm = confirmation of inhibitors of Tn6 binding to human fibrin DD(E); shares compounds with DDE Tn6 FP inh; FP displacement of TRITC-Tn6 peptide from DD(E); 0% = per-plate median of test wells; inhibition, % at 8.3 µM; 680 compounds, 10% hits;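 active = inhibition above the mean of compounds lying within the control limits plus 3 SD, cut at about 16% in these data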;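 note: 100% = high control wells holding a competing inhibitor peptide at 10 µM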
* hit, by the source's call; nt = not tested or not shown; + = active, no number. Only some compounds are listed: those with a hit (about 1.2% of all), similar ones and a draw of the others.

SMILES	CRFBP-R2 block	DDE Tn7 FP inh	DDE Tn6 FP inh	CRFBP-R2 agonist	DDE Tn7 confirm	DDE Tn7 FP ctr	Tn6 DDE ctr	DDE Tn6 confirm
O=C(NCCC1=CCCCC1)c1ccc(-n2cncn2)c([N+](=O)[O-])c1	-2	24*	162*	0	2	5	2	5
O=c1oc2cc(O)ccc2cc1-c1nc2ccccc2o1	nt	38*	-3	nt	14*	-5	nt	nt
Cc1cc(NC(=O)COC(=O)c2ccc(OC(F)(F)F)cc2)no1	-10	16*	3	1	8	2	nt	nt
O=C1[C@@H](CCc2ccccc2)[C@@H]2c3ccccc3C=NN2[C@@H]2c3ccccc3C=NN12	nt	-3	-4	nt	nt	nt	nt	nt
CCCCCCCCN1CCS(=O)(=O)N(Cc2ccc(OC)cc2)C(C(=O)OC)C1 (stereo not drawn)	nt	9	-2	nt	nt	nt	nt	nt
COc1cc(CNC2CCCCCCC2)cc(Cl)c1OC	-27	7	17*	5	nt	nt	-4	-6
COc1ccccc1C(C)NCC(=O)NC(=O)NCc1ccco1 (stereo not drawn)	13	4	57*	-1	nt	nt	-5	-8
N=c1c(C(=O)NC2CCCC2)cc2c(=O)n3ccccc3nc2n1CCN1CCOCC1	6	-1	16*	0	nt	nt	0	-2
COc1ccc(N(Cc2cc3cc(OC)ccc3[nH]c2=O)C(=O)c2cccnc2)cc1	-1	23*	21*	0	-6	-11	-6	-11
CN(C(=O)c1cn(C)c2ccccc12)c1ccc(Oc2cccnc2)cc1	nt	1	-4	nt	nt	nt	nt	nt
COc1ccc(CN2CN3Cc4cc(F)ccc4C3CS2(=O)=O)cc1 (stereo not drawn)	nt	-7	-2	nt	nt	nt	nt	nt
CCNS(=O)(=O)c1ccc(CCC(=O)Nc2ccc3c(c2)OCCO3)cc1	5	15*	3	-1	1	-6	nt	nt
COc1cccc2c1C(=O)c1c(O)c3c(c(O)c1C2=O)CC(O)(C(=O)CO)CC3OC1CC(N(C)C)C(O)C(C)O1 (stereo not drawn)	-102	16*	+	91*	-7	93*	-7	93*
CC(C)C(=O)Nc1nc2cc3c(cc2s1)OCCO3	-4	-4	4	0	nt	nt	nt	nt
COc1cccc2c1C(=O)c1c(O)c3c(c(O)c1C2=O)C[C@@](O)(C(C)=O)C[C@@H]3O[C@H]1C[C@H](N)[C@H](O)[C@H](C)O1	-92	18*	+	83*	-9	93*	-9	93*
Cc1cccn2c(=O)c(/C=C(\C#N)C(=O)NCc3ccccc3)c(N3CCC(C(N)=O)CC3)nc12	3	16*	5	0	6	2	nt	nt
CCNC(=O)C1CCCN(C(=O)Cc2cccs2)CC1 (stereo not drawn)	nt	15*	18*	nt	2	-3	2	-3
CCCCCCCCN1C(=O)[C@@H](CC(=O)NCc2ccc(OC)c(OC)c2)C[C@@]2(C(=O)OC)C1=C[C@H](COCc1ccccc1)O[C@@H]2C	nt	-7	-13	nt	nt	nt	nt	nt
C[C@H]1[C@@H](OC(=O)NCCc2c[nH]c3ccccc23)CC[C@@]23CCCN2C(=O)CCC[C@@H]13	nt	-4	-7	nt	nt	nt	nt	nt
O=C(Nc1cccc([N+](=O)[O-])c1)c1ccc([N+](=O)[O-])o1	-1	-2	18*	-2	nt	nt	2	1
O=C(O)C1C2CCC1C(O)C2 (stereo not drawn)	-11	17*	10	3	1	2	nt	nt
O=C(COC(=O)Cc1ccc(Cl)cc1)NCc1cccs1	5	-2	-7	0	nt	nt	nt	nt
COc1ccc(C=C(C#N)C(=O)c2ccccc2)cc1	nt	-6	4	nt	nt	nt	nt	nt
O=C(NN=Cc1cccc(OCc2ccccc2)c1)c1cc(-c2ccc(Cl)cc2)n[nH]1	nt	-4	22*	nt	nt	nt	2	-1
COc1ccc(CC(=O)NCc2ccc3c(c2)cc(C)n3C)cc1OC	8	6	0	2	nt	nt	nt	nt
SMILES	CRFBP-R2 block	DDE Tn7 FP inh	DDE Tn6 FP inh	CRFBP-R2 agonist	DDE Tn7 confirm	DDE Tn7 FP ctr	Tn6 DDE ctr	DDE Tn6 confirm
CC(=O)OCC1OC(n2cc(F)c(=O)[nH]c2=O)C(OC(C)=O)C1OC(C)=O (stereo not drawn)	2	-3	0	0	nt	nt	nt	nt
CN(CC(=O)Nc1ccccc1C(=O)NC1CC1)Cc1ccc(N(C)C)cc1	5	18*	40*	1	-6	-10	-6	-10
CCCCn1c(O)c(C(CC)=Nc2ccc3c(c2)CCC3)c(=O)[nH]c1=O	-11	1	17*	4	nt	nt	2	-2
COc1ccc(N(C(=O)c2ccco2)C(C(=O)NC2CCCC2)c2ccc(C)cc2)c(OC)c1 (stereo not drawn)	-1	-8	-3	0	nt	nt	nt	nt
C[n+]1c(-c2ccccc2)cc2c(=Cc3ccccc3)c3ccccc3n21	-54	-3	17*	11	nt	nt	3	1
C#CCn1c(S(=O)(=O)Cc2ccc(C)cc2)nc(-c2ccccc2)c1-c1ccccc1	-12	3	-4	5	nt	nt	nt	nt
O=C1C=CC(=O)c2c(O)c(N3CCN(CCO)CC3)c(Cl)c(O)c21	11	-6	40*	4	nt	nt	-4	9
CCCCCCCCNS(=O)(=O)/C=C/c1ccccc1CNC(=O)OC(C)(C)C	nt	6	4	nt	nt	nt	nt	nt
Fc1ccccc1-c1nnc2c3ccccc3nc(N3CCOCC3)n12	9	3	15*	-1	nt	nt	-2	-1
O=C(NC(=S)Nc1ccc(-c2ccccc2)cc1)c1ccccc1	-10	-3	0	0	nt	nt	nt	nt
COc1ccccc1N1CCN(C2CCCN(C(=O)c3cscn3)C2)CC1 (stereo not drawn)	2	-1	-2	-1	nt	nt	nt	nt
Nc1ccc(N2CCOCC2)c(S(=O)(=O)Nc2ccccc2Cl)c1	-6	5	18*	-2	nt	nt	6	4
COc1cc([C@@H]2[C@H]3CN(C)CC=C3C(C#N)=C(N)C2(C#N)C#N)cc2c1OCO2	-6	2	3	8	nt	nt	nt	nt
O=C(CSc1nc2c(cnn2-c2ccc(F)cc2)c(=O)[nH]1)N1CCCCC1	9	15*	3	-1	1	0	nt	nt
C[C@@H](C(=O)Nc1nccs1)N1C(=O)C2CC=CCC2C1=O (stereo partly drawn)	3	-10	-1	0	nt	nt	nt	nt
CC(C)(C)c1nnc(NS(=O)(=O)c2cc(Cl)ccc2Cl)s1	24	0	3	-2	nt	nt	nt	nt
O=C(NNC(=O)c1ccccc1-n1cccc1)c1cccnc1	-20	3	3	0	nt	nt	nt	nt
